Data on one molecule can be found in ChEMBL document CHEMBL4346679, “N, N', N″-trisubstituted guanidines: Synthesis, characterization and evaluation of their leishmanicidal activity” (Eur J Med Chem, 2019).

Molecules are shown by their SMILES. Activity calls are given as the source filed them. The calls are words filed in the database; no cut-off is given here.

In data set [1] the test system is Leishmania amazonensis. The data set can be described thus: Antileishmanial activity against promastigote stage of Leishmania amazonensis MPRO/BR/1972/M1841-LV-79 assessed as parasite growth inhibition after 72 hrs by MTT assay. Format: functional, organism-based. Particulars: MPRO/BR/1972/M1841-LV-79, 72 h. A digest of the protocol: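 Promastigotes at 1 × 10^7/mL in LIT + 10% FBS were exposed 72 h at 28 °C to ten concentrations, 0.5–100 µM (final DMSO 0.1%). Viability was read by MTT, with formazan dissolved in SDS-HCl and absorbance at 570 nm. Run in triplicate; IC50 from nonlinear regression.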
(In general: Tetrazolium assays rely on reduction of a dye to a coloured formazan, in cell work by metabolically active cells.)

For data set [2], the system named is Leishmania amazonensis. The data set can be described thus: Antileishmanial activity against Leishmania amazonensis MPRO/BR/1972/M1841-LV-79 amastigotes infected in mouse peritoneal macrophages assessed as parasite growth inhibition after 24 hrs by Giemsa staining-based microscopic method. Format: functional, organism-based. The following applies: MPRO/BR/1972/M1841-LV-79, 24 h. The essentials:
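Peritoneal macrophages (3 × 10^5/well on coverslips, RPMI 1640 + 10% FBS) adhered 4 h at 37 °C, 5% CO2, then infected with stationary-phase promastigotes at 5:1 for 4 h. After washing, cells were cultured 18 h, then treated 24 h with compounds or reference drugs. Cells were methanol-fixed and Giemsa-stained. Infection index = % infected macrophages × mean amastigotes per infected cell. IC50 was fitted by regression.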

Data set [3] can be described thus: Cytotoxicity against mouse peritoneal macrophages assessed as decrease in cell viability after 24 hrs by MTT assay. The format is cell-based, Peritoneal macrophage. The essentials: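 Peritoneal macrophages (1 × 10^5/well) in RPMI 1640 with 10% FBS, 25 mM HEPES and 2 mM L-glutamine were pre-incubated 4 h. They were then exposed to compounds for 24 h at 37 °C, 5% CO2. Viability was read by MTT; CC50 determined.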

Data set [4] in a line: Safety index, ratio of CC50 for mouse peritoneal macrophage to IC50 for promastigote stage of Leishmania amazonensis MPRO/BR/1972/M1841-LV-79. The format is toxicity. The following applies: read-out: Ratio CC50/IC50.
Data set [5] in a line: Safety index, ratio of CC50 for mouse peritoneal macrophages to IC50 for Leishmania amazonensis MPRO/BR/1972/M1841-LV-79 amastigotes infected in mouse peritoneal macrophages. The format is toxicity. The following applies: read-out: Ratio CC50/IC50.
Data set [6] concerns Leishmania amazonensis. The data set can be described thus: Antileishmanial activity against promastigote stage of Leishmania amazonensis MPRO/BR/1972/M1841-LV-79 infected in Balb/c mouse assessed as reduction in parasitic load at 2 mg/kg, ip administered once daily for 15 days by limiting dilution method relative to control. Format: functional. Details: scale not given: the % may be the effect or the level left. The essentials: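 Footpad-infected female BALB/c mice (1 × 10^7 parasites/mL promastigotes; 5 per group) were treated from six weeks post-infection. Dosing was daily ip for 15 days: 0.13 or 0.25 mg/kg/day (PBS, 0.1% DMSO), AmpB 2 mg/kg/day, or PBS vehicle. Skin-lesion parasite burden was quantified after treatment by limiting dilution and compared with untreated infected mice. Data are mean ± SD.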

The subject of data set [7] is Leishmania amazonensis. The data set is described as follows: Antileishmanial activity against Leishmania amazonensis MPRO/BR/1972/M1841-LV-79 amastigotes infected in mouse peritoneal macrophages assessed as reduction in number of intracellular amastigotes at 25 uM after 72 hrs by Giemsa staining-based microscopic method relative to control. The format is functional. Details: scale not given: the % may be the effect or the level left. A digest of the protocol:
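Infected peritoneal macrophages were treated with 25 µM of each compound, pentamidine or AmpB for 72 h. The infection index (% infected macrophages × amastigotes per infected macrophage) was compared with untreated infected cells. Data are given as mean ± SD.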

Data set [8] deals with Leishmania amazonensis. The data set can be described thus: Antileishmanial activity against promastigote stage of Leishmania amazonensis MPRO/BR/1972/M1841-LV-79 infected in Balb/c mouse assessed as reduction in volume of foot lesions at 2 mg/kg, ip administered once daily for 15 days measured every 5 days during compound dosing by caliper method. The format is functional, organism-based. A digest of the protocol:
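Infected BALB/c mice (5 per group) were dosed daily ip for 15 days, starting six weeks after footpad inoculation: 0.13 or 0.25 mg/kg/day, AmpB 2 mg/kg/day, or PBS. Foot lesion thickness was measured with a dial caliper every 5 days.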

Data set [9] in a line: Toxicity in Balb/c mouse infected with promastigote stage of Leishmania amazonensis MPRO/BR/1972/M1841-LV-79 assessed as change in body weight at 2 mg/kg, ip administered once daily for 15 days measured during compound dosing. The format is organism-based. The following applies: in vivo, 360 h.
Data set [10] has as its system Leishmania amazonensis. The data set is described as follows: Antileishmanial activity against promastigote stage of Leishmania amazonensis MPRO/BR/1972/M1841-LV-79 infected in Balb/c mouse assessed as increase in plasma bilirubin level at 2 mg/kg, ip administered once daily for 15 days measured during compound dosing. Format: functional, organism-based.
A short description of data set [11]: Renal toxicity in Balb/c mouse infected with promastigote stage of Leishmania amazonensis MPRO/BR/1972/M1841-LV-79 assessed as change in plasma creatinine level at 2 mg/kg, ip administered once daily for 15 days measured post-last dose. Particulars: in vivo, 360 h. The format is organism-based. The essentials: (§1)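 Female BALB/c mice (4 weeks old, 5 per group) were infected in the left hind footpad with 1 × 10^7 parasites/mL of infective promastigotes. After six weeks they received daily ip doses for 15 days: 0.13 or 0.25 mg/kg/day (from DMSO stock in PBS, 0.1% DMSO), AmpB 2 mg/kg/day in sterile water, or PBS. Controls were untreated infected and uninfected mice. At end of treatment, plasma bilirubin, AST, ALT, ALP, urea and creatinine were measured with commercial kits.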

Data set [12] is described as follows: Renal toxicity in Balb/c mouse infected with promastigote stage of Leishmania amazonensis MPRO/BR/1972/M1841-LV-79 assessed as change in plasma urea level at 2 mg/kg, ip administered once daily for 15 days measured post-last dose. The format is organism-based. Particulars: in vivo, 360 h. A digest of the protocol: as §1
Data set [13] deals with Leishmania amazonensis. The data set is described as follows: Antileishmanial activity against promastigote stage of Leishmania amazonensis MPRO/BR/1972/M1841-LV-79 infected in Balb/c mouse assessed as decrease in plasma alkaline phosphatase level at 2 mg/kg, ip administered once daily for 15 days measured post-last dose. The format is organism-based. Particulars: in vivo, 360 h. A digest of the protocol:
as §1

In data set [14] the test system is Leishmania amazonensis. The data set can be described thus: Antileishmanial activity against promastigote stage of Leishmania amazonensis MPRO/BR/1972/M1841-LV-79 infected in Balb/c mouse assessed as decrease in plasma aspartate aminotransferase level at 2 mg/kg, ip administered once daily for 15 days measured post-last dose. Format: functional, organism-based. A digest of the protocol:
as §1

For data set [15], the system named is Leishmania amazonensis. The data set is described as follows: Antileishmanial activity against promastigote stage of Leishmania amazonensis MPRO/BR/1972/M1841-LV-79 infected in Balb/c mouse assessed as decrease in plasma alanine aminotransferase level at 2 mg/kg, ip administered once daily for 15 days measured post-last dose. The format is functional, organism-based. A digest of the protocol:
as §1

`C[C@@H]1[C@H](O)[C@@H](C)/C=C/C=C/C=C/C=C/C=C/C=C/C=C/[C@H](O[C@@H]2O[C@H](C)[C@@H](O)[C@H](N)[C@@H]2O)C[C@@H]2O[C@](O)(C[C@@H](O)C[C@@H](O)[C@H](O)CC[C@@H](O)C[C@@H](O)CC(=O)O[C@H]1C)C[C@H](O)[C@H]2C(=O)O` [AMPHOTERICIN B]: the IC50 (in general, the midpoint of a concentration-inhibition curve) with Leishmania amazonensis [1] worked out at 3.2 µM; in the data set with Leishmania amazonensis [2] it was 4.92 µM. In data set [3], the CC50 – broadly, the concentration at which the toxic effect on the cells reaches its halfway point – at 24 h stood at 23.1 µM. For the same molecule, the selectivity ratio in data set [4] amounted to 7.2; in [5], 4.7. The Activity was 41% in the data set on Leishmania amazonensis [6]; 84% in the data set on Leishmania amazonensis [7]; “Non-Toxic” in [9]; “Non-Toxic” in data set [11]; “Non-Toxic” in data set [12]; “Active” in the data set with Leishmania amazonensis [13]. Moreover, the result in the data set with Leishmania amazonensis [8], in the data set on Leishmania amazonensis [10], in the data set on Leishmania amazonensis [14] and with Leishmania amazonensis [15] was Active.
